Consider five molecules from ChEMBL document CHEMBL3808280, “GroEL/ES inhibitors as potential antibiotics” (Bioorg Med Chem Lett, 2016).

One test deals with Acinetobacter baumannii. As to the kind of experiment: Antibacterial activity against multidrug resistant Acinetobacter baumannii 2208 (ATCC 19606) assessed as reduction in bacterial growth incubated for 6 to 8 hrs. Type of test: functional. In outline: (§1)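 Broth proliferation assay. S. aureus and MRSA grown in ATCC Medium 18, other pathogens in Brain Heart Infusion. Stagnant incubation at 37°C under breathable seal. OD600 read at mid-log (6-8 h) and corrected with bacteria-free baseline plates. EC50 by variable-slope nonlinear fit, at least triplicate.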

For a further test, the system named is Enterococcus faecium. The test is described as follows: Antibacterial activity against multidrug resistant Enterococcus faecium NCTC 7171 (ATCC 19434) assessed as reduction in bacterial growth incubated for 6 to 8 hrs. Type of test: functional, organism-based. The procedure, abridged:
as §1

The subject of the next test is Enterobacter cloacae. As to the kind of experiment: Antibacterial activity against multidrug resistant Enterobacter cloacae subsp. cloacae CDC 442-68 (ATCC 13047) assessed as reduction in bacterial growth incubated for 6 to 8 hrs. Type of test: functional, organism-based. The procedure, abridged: as §1
In test [1] the test system is Staphylococcus aureus. As to the kind of experiment: Antibacterial activity against methicillin resistant Staphylococcus aureus subsp. aureus HPV107 (ATCC BAA-44) assessed as reduction in bacterial growth incubated for 6 to 8 hrs. Type of test: functional, organism-based. In outline:
as §1

In test [2] the test system is Klebsiella pneumoniae subsp. pneumoniae. As to the kind of experiment: Antibacterial activity against multidrug resistant Klebsiella pneumoniae subsp. pneumoniae NCTC 9633 (ATCC 13883) assessed as reduction in bacterial growth incubated for 6 to 8 hrs. It counts as functional, organism-based. In outline: as §1
In the next test the test system is Pseudomonas aeruginosa. As to the kind of experiment: Antibacterial activity against multidrug resistant Pseudomonas aeruginosa NCTC 10332 (ATCC 10145) assessed as reduction in bacterial growth incubated for 6 to 8 hrs. Type of test: functional, organism-based. The procedure, abridged:
as §1

In test [3] the test system is Staphylococcus aureus. As to the kind of experiment: Antibacterial activity against methicillin susceptible Staphylococcus aureus subsp. aureus Seattle 1945 (ATCC 25923) assessed as reduction in bacterial growth incubated for 6 to 8 hrs.
In test [4] the target is T1, E. coli GroEL/ES (Escherichia coli, UniProt P0A6F5). As to the kind of experiment: Inhibition of Escherichia coli GroEL/GroES using Escherichia coli GroEL expressed in Escherichia coli DH5alpha cells and Escherichia coli GroES expressed in Escherichia coli BL21(DE3) cells assessed as reduction in pig heart native refolded MDH-mediated NADH production by micro plate reader analysis. In outline:
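Native MDH counter-screen. GroEL/ES-dMDH refolding run 60 min at 37°C, then EDTA-quenched without compound. IC50 averaged from at least triplicate.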

The test system of test [5] is Escherichia coli. As to the kind of experiment: Antibacterial activity against acrB-deficient Escherichia coli MC4100 assessed as reduction in bacterial growth incubated for 6 to 8 hrs. Type of test: functional, organism-based.
Another test concerns Bacillus subtilis. As to the kind of experiment: Antibacterial activity against Bacillus subtilis 168 assessed as reduction in bacterial growth incubated for 6 to 8 hrs. Type of test: functional, organism-based. The conditions noted are these: subsp. subtilis str. 168.
Test [6] has as its target T2, HSP60/HSP10 (Homo sapiens, UniProt P10809). The test is described as follows: Inhibition of human HSP60/HSP10 expressed in Escherichia coli Rosetta2(DE3) cells assessed as inhibition of denatured pig heart MDH refolding by measuring reduction in NADH production incubated for 60 mins by micro plate reader analysis. In outline: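 Pig heart MDH was denatured in guanidine-HCl (dMDH) and complexed with HSP60, then HSP10, in Tris pH 7.4/KCl/MgCl2/DTT buffer. EDTA quench (100 mM final); refolded MDH activity was followed with mesoxalate/NADH at 340 nm.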

In test [7] the test system is Escherichia coli. As to the kind of experiment: Antibacterial activity against Escherichia coli SM101 assessed as reduction in bacterial growth incubated for 12 hrs by UV-Vis spectrophotometric analysis. Type of test: functional, organism-based. Conditions: SM101, 12 h.
The test system of test [8] is Escherichia coli. The test is described as follows: Antibacterial activity against Escherichia coli DH5alpha assessed as reduction in bacterial growth incubated for 6 to 8 hrs. Type of test: functional, organism-based. Conditions: DH5[alpha].
Test [9] addresses T2, HSP60/HSP10. The test is described as follows: Inhibition of human HSP60/HSP10 expressed in Escherichia coli Rosetta2(DE3) cells assessed as reduction in denatured pig heart MDH ATPase activity by malachite green dye based assay.
For another test, the system named is HEK293. The test is described as follows: Cytotoxicity against HEK293 cells assessed as reduction in cell viability after 48 hrs by alamar blue assay. It counts as cell-based. Conditions: Homo sapiens, HEK293, 48 h. (Resazurin is reduced to fluorescent resorufin, in cell work by metabolically active cells.)
A short description of test [10]: Cytotoxicity against human THLE3 cells assessed as reduction in cell viability after 48 hrs by alamar blue assay. Type of test: cell-based. The conditions noted are these: THLE3, 48 h.
The target in test [11] is T1, E. coli GroEL/ES. As to the kind of experiment: Inhibition of Escherichia coli GroEL/GroES using Escherichia coli GroEL expressed in Escherichia coli DH5alpha cells and Escherichia coli GroES expressed in Escherichia coli BL21(DE3) cells assessed as reduction in native refolded rhodanese-mediated thiocyanate production by micro plate reader analysis.
The target of test [12] is T1, E. coli GroEL/ES. As to the kind of experiment: Inhibition of Escherichia coli GroEL/GroES using Escherichia coli GroEL expressed in Escherichia coli DH5alpha cells and Escherichia coli GroES expressed in Escherichia coli BL21(DE3) cells assessed as inhibition of denatured pig heart MDH refolding by measuring reduction in NADH production incubated for 60 mins by micro plate reader analysis. In outline: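 Denatured MDH (guanidine-HCl/DTT, 30 min RT) bound to GroEL with GroES in Tris pH 7.4, KCl, MgCl2, DTT buffer. 60 min at 37°C, EDTA quench to 100 mM. Refolded MDH activity read with mesoxalate/NADH at 340 nm. Log-averaged IC50 from replicates.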

The target of test [13] is T1, E. coli GroEL/ES. The test is described as follows: Inhibition of Escherichia coli GroEL/GroES using Escherichia coli GroEL expressed in Escherichia coli DH5alpha cells and Escherichia coli GroES expressed in Escherichia coli BL21(DE3) cells assessed as inhibition of denatured rhodanese refolding by measuring reduction in thiocyanate production incubated for 60 mins by micro plate reader analysis. In outline:
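Urea-denatured rhodanese bound to GroEL/GroES in folding buffer containing thiosulfate. After 60 min at 37°C, thiocyanate reaction (KCN, thiosulfate, phosphate) run, then formaldehyde quench and ferric nitrate added. Fe(SCN)3 read at 460 nm after 15 min RT, with protein-free baseline plates.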

T1 sequence (P0A6F5 whole entry, looked up): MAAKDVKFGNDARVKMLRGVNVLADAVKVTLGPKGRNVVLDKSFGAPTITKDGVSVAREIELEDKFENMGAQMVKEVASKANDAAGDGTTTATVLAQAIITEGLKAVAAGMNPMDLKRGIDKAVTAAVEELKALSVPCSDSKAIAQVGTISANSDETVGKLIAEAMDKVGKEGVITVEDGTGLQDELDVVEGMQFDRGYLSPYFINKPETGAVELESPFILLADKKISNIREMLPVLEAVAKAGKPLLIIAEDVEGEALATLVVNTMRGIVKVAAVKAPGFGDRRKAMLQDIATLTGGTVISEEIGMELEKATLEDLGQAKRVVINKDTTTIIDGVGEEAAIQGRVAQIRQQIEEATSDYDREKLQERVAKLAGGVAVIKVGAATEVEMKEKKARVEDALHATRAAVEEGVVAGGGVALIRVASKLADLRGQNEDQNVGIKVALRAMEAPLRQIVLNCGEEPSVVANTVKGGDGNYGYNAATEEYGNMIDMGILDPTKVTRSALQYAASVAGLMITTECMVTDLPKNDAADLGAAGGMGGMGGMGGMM
T2 sequence (P10809 whole entry): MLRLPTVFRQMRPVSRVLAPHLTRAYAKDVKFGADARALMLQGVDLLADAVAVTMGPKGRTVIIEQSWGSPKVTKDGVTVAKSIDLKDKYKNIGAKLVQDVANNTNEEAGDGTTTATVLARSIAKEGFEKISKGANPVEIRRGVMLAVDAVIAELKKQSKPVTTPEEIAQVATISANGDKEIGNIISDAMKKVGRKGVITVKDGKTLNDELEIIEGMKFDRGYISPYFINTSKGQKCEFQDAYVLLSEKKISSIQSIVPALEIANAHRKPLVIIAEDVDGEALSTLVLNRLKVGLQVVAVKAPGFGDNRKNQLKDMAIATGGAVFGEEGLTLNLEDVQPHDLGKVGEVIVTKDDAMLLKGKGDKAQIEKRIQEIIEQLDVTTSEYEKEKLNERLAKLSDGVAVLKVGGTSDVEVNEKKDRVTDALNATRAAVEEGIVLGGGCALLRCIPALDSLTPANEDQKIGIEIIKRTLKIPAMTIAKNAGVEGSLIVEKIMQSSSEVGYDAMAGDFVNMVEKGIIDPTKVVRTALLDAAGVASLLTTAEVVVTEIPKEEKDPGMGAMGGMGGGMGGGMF
T2 sequence (P61604 whole entry, further chain): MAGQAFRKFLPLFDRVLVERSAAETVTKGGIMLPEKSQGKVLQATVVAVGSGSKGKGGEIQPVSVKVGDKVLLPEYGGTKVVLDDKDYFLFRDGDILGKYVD

Take `CO[C@H]1/C=C/O[C@@]2(C)Oc3c(C)c(O)c4c(O)c(c(/C=N/N5CCN(C)CC5)c(O)c4c3C2=O)NC(=O)/C(C)=C\C=C\[C@H](C)[C@H](O)[C@@H](C)[C@@H](O)[C@@H](C)[C@H](OC(C)=O)[C@@H]1C` [RIFAMPIN]: the EC50 (in general, the midpoint of the concentration-response curve) with Acinetobacter baumannii is 0.47 µM; with Enterococcus faecium it was 1.2 µM; with Enterobacter cloacae it was 6.2 µM; with Staphylococcus aureus [1], 0.15 µM; in test [2], 5.4 µM; with Pseudomonas aeruginosa, 5.2 µM. The EC50 with Staphylococcus aureus [3] is less than 0.05 µM.
As to `CC(=O)c1cc2c(cc1NC(=O)c1ccccc1Br)OCCO2`, the 50% effective concentration (EC50) in the test with Acinetobacter baumannii, in the test with Enterococcus faecium, in the test on Enterobacter cloacae, in the test on Escherichia coli [5], in the test with Bacillus subtilis and with Staphylococcus aureus [1] was greater than 100 µM in each case. Besides, the 50% effective concentration (EC50) (in the test on Escherichia coli [7]; in test [2]; in the test on Pseudomonas aeruginosa; in the test with Escherichia coli [8]; with Staphylococcus aureus [3]; in the test on HEK293) was greater than 100 µM each time. Also, in test [10], the concentration giving a half-maximal response (EC50) is greater than 100 µM. The values for the concentration for half-maximal inhibition (IC50) on E. coli GroEL/ES [4], on HSP60/HSP10 [6] and on HSP60/HSP10 [9] were greater than 62.5 µM, greater than 100 µM and greater than 250 µM, respectively.
With `COc1cccc(/C=C2/SC(=S)N(CCC(=O)Nc3ccc(O)cc3)C2=O)c1`, the 50% effective concentration (EC50) in the test on Acinetobacter baumannii, in the test with Enterococcus faecium, in the test on Enterobacter cloacae, in the test with Escherichia coli [5], in the test on Bacillus subtilis and in the test on Staphylococcus aureus [1] was greater than 100 µM each time. Moreover, the EC50 was greater than 100 µM in the test with Escherichia coli [7]; greater than 100 µM in test [2]; greater than 100 µM in the test with Pseudomonas aeruginosa; greater than 100 µM with Escherichia coli [8]; 80 µM in the test with Staphylococcus aureus [3]; greater than 100 µM in the test on HEK293. Further, the EC50 in [10] is greater than 100 µM. Further, the IC50 – broadly, the concentration needed to halve the response being measured – was greater than 62.5 µM on E. coli GroEL/ES [4]; 12 µM at E. coli GroEL/ES [11]; 13 µM at HSP60/HSP10 [6]; 4.7 µM at E. coli GroEL/ES [12]; 9.6 µM on E. coli GroEL/ES [13]; greater than 250 µM on HSP60/HSP10 [9].
For the molecule `CN[C@@H]1[C@H](O[C@H]2[C@H](O[C@H]3[C@H](O)[C@@H](O)[C@H](N=C(N)N)[C@@H](O)[C@@H]3N=C(N)N)O[C@@H](C)[C@]2(O)C=O)O[C@@H](CO)[C@H](O)[C@H]1O` [STREPTOMYCIN], the EC50 in the test on Acinetobacter baumannii was greater than 100 µM; in the test on Enterococcus faecium, 50 µM; in the test with Enterobacter cloacae, greater than 100 µM; in the test with Staphylococcus aureus [1] it was greater than 100 µM; in test [2] it was 3.4 µM; in the test with Pseudomonas aeruginosa, 2.9 µM. For the same molecule, the EC50 with Staphylococcus aureus [3] came out at 3.6 µM.
As for `O=c1c([N+](=O)[O-])c(Cl)c2ccccc2n1Cc1ccccc1`, the EC50 is greater than 100 µM with Acinetobacter baumannii; greater than 100 µM with Enterococcus faecium; greater than 100 µM in the test with Enterobacter cloacae; greater than 100 µM in the test with Escherichia coli [5]; 2.8 µM with Bacillus subtilis; 21 µM in the test with Staphylococcus aureus [1]. In addition, the EC50 with Escherichia coli [7] was greater than 100 µM; in test [2], greater than 100 µM; with Pseudomonas aeruginosa, greater than 100 µM; with Escherichia coli [8] it was greater than 100 µM; in the test on Staphylococcus aureus [3], greater than 100 µM; with HEK293, 17 µM. Further, the EC50 in test [10] came out at 3.6 µM. Also, the IC50 on E. coli GroEL/ES [4] was greater than 62.5 µM; on E. coli GroEL/ES [11], greater than 100 µM; at HSP60/HSP10 [6], 2.8 µM; at E. coli GroEL/ES [12], 5.4 µM; on E. coli GroEL/ES [13] it was 22 µM; at HSP60/HSP10 [9], greater than 250 µM.
